# Results from ChEMBL document CHEMBL4842318, “A γ-lactam siderophore antibiotic effective against multidrug-resistant Pseudomonas aeruginosa, Klebsiella pneumoniae, and Acinetobacter spp” (Eur J Med Chem, 2021).
# Legend:
# Acinetobacter baumannii [1] = test: Antibacterial activity against carbapenem resistant Acinetobacter baumannii isolate PR-325 assessed as bacterial growth inhibition by microdilution method; type: functional
# Procedure, shortened: (§1)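 Broth microdilution in Chelex-treated, iron-depleted cation-adjusted Mueller-Hinton broth, following the protocol used for siderophore-containing antibiotics; inoculum lowered to 6 × 10^4 cfu/mL; MIC read as growth inhibition, in μg/mL.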
# Acinetobacter baumannii [2] = test: Antibacterial activity against carbapenem resistant Acinetobacter baumannii isolate PR-342 assessed as bacterial growth inhibition by microdilution method; type: functional; procedure, shortened: as §1
# Acinetobacter baumannii [3] = test: Antibacterial activity against carbapenem resistant Acinetobacter baumannii isolate PR-345 assessed as bacterial growth inhibition by microdilution method; type: functional; procedure, shortened: as §1
# Acinetobacter baumannii [4] = test: Antibacterial activity against carbapenem resistant Acinetobacter baumannii isolate PR-380 assessed as bacterial growth inhibition by microdilution method; type: functional; procedure, shortened: as §1
# Acinetobacter baumannii [5] = test: Antibacterial activity against carbapenem resistant Acinetobacter baumannii isolate PR-387 assessed as bacterial growth inhibition by microdilution method; type: functional; procedure, shortened: as §1
# [6] = Antibacterial activity against carbapenem susceptible Acinetobacter nosocomialis isolate PR-362 assessed as bacterial growth inhibition by microdilution method; type: functional
# Procedure, shortened: (§2)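 Broth microdilution MIC in iron-depleted (Chelex resin-treated) cation-adjusted Mueller-Hinton broth, following the protocol used for siderophore-containing antibiotics. Inoculum was lowered to 6 × 10^4 cfu/mL.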
# [7] = Antibacterial activity against carbapenem susceptible Acinetobacter nosocomialis isolate PR-365 assessed as bacterial growth inhibition by microdilution method; type: functional; procedure, shortened: as §2
# Acinetobacter baumannii [8] = test: Antibacterial activity against carbapenem susceptible Acinetobacter baumannii isolate PR-434 assessed as bacterial growth inhibition by microdilution method; type: functional; procedure, shortened: as §2
# Acinetobacter baumannii [9] = test: Antibacterial activity against carbapenem resistant Acinetobacter baumannii isolate PR-345 assessed as inhibition of bacterial growth at 1:1 compound to sulbactam concentration by microdilution method; type: functional
# Procedure, shortened: (§3)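 Iron-depleted (Chelex-treated) cation-adjusted Mueller-Hinton broth microdilution; inoculum 6 × 10^4 cfu/mL. Test agent and sulbactam mixed 1:1 by mass and serially 2-fold diluted together. MIC in μg/mL.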
# Acinetobacter baumannii [10] = test: Antibacterial activity against carbapenem resistant Acinetobacter baumannii isolate PR-399 assessed as inhibition of bacterial growth at 1:1 compound to sulbactam concentration by microdilution method; type: functional; procedure, shortened: as §3
# Acinetobacter baumannii [11] = test: Antibacterial activity against carbapenem resistant Acinetobacter baumannii isolate PR-401 assessed as inhibition of bacterial growth at 1:1 compound to sulbactam concentration by microdilution method; type: functional; procedure, shortened: as §3
# Acinetobacter baumannii [12] = test: Antibacterial activity against carbapenem susceptible Acinetobacter baumannii isolate PR-464 assessed as inhibition of bacterial growth at 1:1 compound to sulbactam concentration by microdilution method; type: functional
# Procedure, shortened: (§4)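 Broth microdilution MIC in Chelex-treated, iron-depleted cation-adjusted Mueller-Hinton broth, inoculum 6 × 10^4 cfu/mL. Compound and sulbactam combined 1:1 by mass in a 2-fold dilution series.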
# Acinetobacter baumannii [13] = test: Antibacterial activity against carbapenem susceptible Acinetobacter baumannii isolate PR-478 assessed as inhibition of bacterial growth at 1:1 compound to sulbactam concentration by microdilution method; type: functional; procedure, shortened: as §4
# Acinetobacter baumannii [14] = test: Antibacterial activity against carbapenem resistant Acinetobacter baumannii isolate PR-319 assessed as inhibition of bacterial growth in presence of 20 ug/ml sulbactam by microdilution method; type: functional; details: dose 20 µg/ml
# Acinetobacter baumannii [15] = test: Antibacterial activity against carbapenem resistant Acinetobacter baumannii isolate PR-326 assessed as inhibition of bacterial growth in presence of 20 ug/ml sulbactam by microdilution method; type: functional; details: dose 20 µg/ml
# Acinetobacter baumannii [16] = test: Antibacterial activity against carbapenem resistant Acinetobacter baumannii isolate PR-342 assessed as inhibition of bacterial growth in presence of 20 ug/ml sulbactam by microdilution method; type: functional; details: dose 20 µg/ml
# Acinetobacter baumannii [17] = test: Antibacterial activity against carbapenem resistant Acinetobacter baumannii isolate PR-384 assessed as inhibition of bacterial growth in presence of 20 ug/ml sulbactam by microdilution method; type: functional; details: dose 20 µg/ml
# Acinetobacter baumannii [18] = test: Antibacterial activity against carbapenem resistant Acinetobacter baumannii isolate PR-387 assessed as inhibition of bacterial growth in presence of 20 ug/ml sulbactam by microdilution method; type: functional; details: dose 20 µg/ml
# Acinetobacter baumannii [19] = test: Antibacterial activity against carbapenem resistant Acinetobacter baumannii isolate PR-399 assessed as inhibition of bacterial growth in presence of 20 ug/ml sulbactam by microdilution method; type: functional; details: dose 20 µg/ml
# Acinetobacter baumannii [20] = test: Antibacterial activity against carbapenem resistant Acinetobacter baumannii isolate PR-423 assessed as inhibition of bacterial growth in presence of 20 ug/ml sulbactam by microdilution method; type: functional; details: dose 20 µg/ml
# [21] = Antibacterial activity against carbapenem susceptible Acinetobacter nosocomialis isolate PR-365 assessed as inhibition of bacterial growth in presence of 20 ug/ml sulbactam by microdilution method; type: functional; details: dose 20 µg/ml
# Procedure, shortened: (§5)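 MIC by broth microdilution using iron-depleted (Chelex-treated) cation-adjusted Mueller-Hinton broth and 6 × 10^4 cfu/mL inoculum. Compound serially diluted with sulbactam held constant at 20 μg/mL.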
# Acinetobacter baumannii [22] = test: Antibacterial activity against carbapenem susceptible Acinetobacter baumannii isolate PR-452 assessed as inhibition of bacterial growth in presence of 20 ug/ml sulbactam by microdilution method; type: functional; details: dose 20 µg/ml; procedure, shortened: as §5
# Acinetobacter baumannii [23] = test: Antibacterial activity against carbapenem susceptible Acinetobacter baumannii isolate PR-464 assessed as inhibition of bacterial growth in presence of 20 ug/ml sulbactam by microdilution method; type: functional; details: dose 20 µg/ml; procedure, shortened: as §5
# [24] = Solubility of compound in pH 7.5 phosphate buffer by nephelometry; type: physicochemical
# [25] = Permeability in human Caco-2 cells; type: ADME, cell-based
# [26] = Metabolic stability in CD-1 mouse microsomes assessed as half life; type: ADME, Microsome
# Pseudomonas aeruginosa [27] = test: Antibacterial activity against Pseudomonas aeruginosa isolate PR-564 leucine at 533 residue assessed as inhibition of bacterial growth by microdilution method; type: functional; procedure, shortened: as §1
# Pseudomonas aeruginosa [28] = test: Antibacterial activity against wild type Pseudomonas aeruginosa isolate PR-668 leucine at 533 residue assessed as inhibition of bacterial growth by microdilution method; type: functional; procedure, shortened: as §2
# Pseudomonas aeruginosa [29] = test: Antibacterial activity against wild type Pseudomonas aeruginosa isolate PR-673 leucine at 533 residue assessed as inhibition of bacterial growth by microdilution method; type: functional; procedure, shortened: as §2
# Pseudomonas aeruginosa [30] = test: Antibacterial activity against wild type Pseudomonas aeruginosa isolate PR-680 leucine at 533 residue assessed as inhibition of bacterial growth by microdilution method; type: functional; procedure, shortened: as §2
# Pseudomonas aeruginosa [31] = test: Antibacterial activity against wild type Pseudomonas aeruginosa isolate PR-688 leucine at 533 residue assessed as inhibition of bacterial growth by microdilution method; type: functional; procedure, shortened: as §2
# Pseudomonas aeruginosa [32] = test: Antibacterial activity against wild type Pseudomonas aeruginosa isolate PR-699 assessed as inhibition of bacterial growth by microdilution method; type: functional; procedure, shortened: as §2
# [33] = Substrate activity at NDM1 (unknown origin) assessed as Kcat by measuring hydrolysis by spectrophotometry; type: ADME
# Procedure, shortened: (§6)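 Substrate hydrolysis (600 μM start) followed at 336 nm (Δε336 = −4362 M−1 cm−1, 0.2 cm cuvette) to completion; velocities over 10 s intervals along progress curve; Km, Vmax from double reciprocal plot, kcat = Vmax/[E].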
# [34] = Substrate activity at VIM-2 (unknown origin) assessed as ratio of Kcat to Km by measuring hydrolysis by spectrophotometry; type: ADME; procedure, shortened: as §6
# [35] = Plasma concentration in SC dosed CD-1 mouse treated four times at 6 hrs interval measured after 1 hrs; type: ADME, organism-based
# Procedure, shortened: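 CD-1 mice dosed SC at 50 mg/kg. Plasma sampled at 0.167 to 24 h, three individual mice per time point, reported as mean and SD in ng/mL.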
# Acinetobacter baumannii [36] = test: Antibacterial activity against carbapenem susceptible Acinetobacter baumannii isolate PR-340 assessed as inhibition of bacterial growth in presence of 20 ug/ml sulbactam by microdilution method
smiles,measurement,setting,value
CC(C)(O/N=C(\C(=O)N[C@H]1CN2CC(C(=O)NCCN3C(=O)c4cc(O)c(O)cc4C3=O)=C(C(=O)O)N2C1=O)c1nc(N)sc1Cl)C(=O)O,MIC,Acinetobacter baumannii [1],> 16 µg/mL
same,MIC,Acinetobacter baumannii [2],16 µg/mL
same,MIC,Acinetobacter baumannii [3],> 16 µg/mL
same,MIC,Acinetobacter baumannii [4],> 16 µg/mL
same,MIC,Acinetobacter baumannii [5],> 16 µg/mL
same,MIC,[6],> 16 µg/mL
same,MIC,[7],> 16 µg/mL
same,MIC,Acinetobacter baumannii [8],> 16 µg/mL
same,MIC,Acinetobacter baumannii [9],16 µg/mL
same,MIC,Acinetobacter baumannii [10],16 µg/mL
same,MIC,Acinetobacter baumannii [11],8 µg/mL
same,MIC,Acinetobacter baumannii [12],≤ 0.25 µg/mL
same,MIC,Acinetobacter baumannii [13],1 µg/mL
same,MIC,Acinetobacter baumannii [14],0.5 µg/mL
same,MIC,Acinetobacter baumannii [15],≤ 0.25 µg/mL
same,MIC,Acinetobacter baumannii [16],> 16 µg/mL
same,MIC,Acinetobacter baumannii [17],> 16 µg/mL
same,MIC,Acinetobacter baumannii [18],≤ 0.25 µg/mL
same,MIC,Acinetobacter baumannii [19],≤ 0.25 µg/mL
same,MIC,Acinetobacter baumannii [20],≤ 0.25 µg/mL
same,MIC,[21],≤ 0.25 µg/mL
same,MIC,Acinetobacter baumannii [22],≤ 0.25 µg/mL
same,MIC,Acinetobacter baumannii [23],≤ 0.25 µg/mL
same,solubility kinetic,[24],> 100 µM
same,permeability,[25],Impermeable
same,t1/2,[26],> 1 h
same,MIC,Pseudomonas aeruginosa [27],> 16 µg/mL
same,MIC,Pseudomonas aeruginosa [28],> 16 µg/mL
same,MIC,Pseudomonas aeruginosa [29],> 16 µg/mL
same,MIC,Pseudomonas aeruginosa [30],> 16 µg/mL
same,MIC,Pseudomonas aeruginosa [31],> 16 µg/mL
same,MIC,Pseudomonas aeruginosa [32],> 16 µg/mL
same,Kcat,[33],35 s⁻¹
same,Kcat/Km,[34],12000 M⁻¹ s⁻¹
same,concentration at 1 h,[35],3280 ng/mL
same,MIC,Acinetobacter baumannii [36],≤ 0.25 µg/mL
